Screening data from PubChem.
Most compounds without a hit are left out; they make up all but 2% or so of the library.
NR2E3 ag-1 = activates human NR2E3 receptor | Q9Y5X4 | CHO-S Gal4-NCOR/VP16-NR2E3 two-hybrid, luciferase | inhibition of corepressor binding, % at 3.98 µM | 360,000 compounds, 0.35% hits;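 active = inhibition above the mean of all tested compounds plus 3 SD, cut at about 70% in these data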;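 also: 0% = DMSO with NR2E3 transfected cells and 100% = cells lacking NR2E3 construct; higher means lower luciferase signal from less NR2E3 corepressor binding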
NR2E3 ag-2 = agonists of human nuclear receptor NR2E3; Q9Y5X4; GST-NR2E3/biotin-RetCOR TR-FRET, 1536-well; inhibition of corepressor binding, % at 4.78 µM; 320,000 compounds, 0.12% hits; AID 2300;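 active = percent inhibition above the cutoff of mean plus 3 SD of all tested compounds, set per screening campaign, cut at about 20% in these data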;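 also: 0% = DMSO wells and 100% = biotin wells as full block of FRET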
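System: GST-tagged NR2E3 plus biotinylated RetCOR corepressor; Buffer or medium: pH 7.5 Tris-based buffer; Probe or stimulus: RetCOR corepressor, biotinylated, 7 nM; Doses: compound at 4.8 µM, single dose; Schedule: 5 h incubation at 4 °C; Technique: time-resolved FRET; Evaluation: percent inhibition of TR-FRET ratio; Replication: one well per compound, singlicate testing.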
PG9 Ab binder = PG9 antibody binding by small molecule. TR-FRET gp120-PG9 antibody binding. inhibition, % at 6.7 µM. 360,000 compounds, 0.43% hits; in the data active = inhibition above about 8.5%
NR1D1 modulator = modulates human Rev-erb alpha binding to DNA; P20393; Rev-erbα–FITC-DNA binding, fluorescence polarization, 90 min; activity, % at 10 µM; 370,000 compounds, 0.79% hits;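 active = activity above about 14%, limit read from the data; passing the limit was not always enough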;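 also: 0% = DMSO wells with 35 nM protein and 100% = DMSO wells with 750 nM protein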
Neddyl block = blocks human cullin neddylation | calls only at 25 µM | 360,000 compounds, 0.58% hits | TR-FRET cullin neddylation, biochemical | P61081+Q13564 | AID 651699; in the data active = inhibition above about 36%
Target sequence (P61081 whole entry, looked up): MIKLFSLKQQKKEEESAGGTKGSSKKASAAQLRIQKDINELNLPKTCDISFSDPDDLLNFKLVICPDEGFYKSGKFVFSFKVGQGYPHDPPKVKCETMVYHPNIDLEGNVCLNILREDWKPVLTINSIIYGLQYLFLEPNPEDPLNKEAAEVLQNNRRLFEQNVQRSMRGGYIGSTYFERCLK
Target sequence (Q13564 whole entry, looked up): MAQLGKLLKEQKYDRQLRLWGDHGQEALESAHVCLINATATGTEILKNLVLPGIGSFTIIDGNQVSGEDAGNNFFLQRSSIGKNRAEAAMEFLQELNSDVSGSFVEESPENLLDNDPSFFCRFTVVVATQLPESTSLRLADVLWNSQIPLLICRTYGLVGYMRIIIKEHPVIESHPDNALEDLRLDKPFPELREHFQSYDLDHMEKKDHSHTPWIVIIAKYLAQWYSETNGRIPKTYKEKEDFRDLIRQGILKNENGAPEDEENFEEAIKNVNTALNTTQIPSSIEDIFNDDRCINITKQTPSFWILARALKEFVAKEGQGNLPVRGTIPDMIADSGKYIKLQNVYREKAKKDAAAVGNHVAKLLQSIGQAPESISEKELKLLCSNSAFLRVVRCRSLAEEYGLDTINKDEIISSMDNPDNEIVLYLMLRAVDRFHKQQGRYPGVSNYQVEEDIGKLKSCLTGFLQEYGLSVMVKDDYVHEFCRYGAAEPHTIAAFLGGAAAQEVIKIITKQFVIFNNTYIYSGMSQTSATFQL
Rev-erbA confirm = Rev-erb alpha (human) modulation, hit confirmation. 3,000 compounds, 61% hits. Rev-erb alpha FITC-DNA binding, fluorescence polarization, 90 min. AID 1259319. shares compounds with NR1D1 modulator. activation, % at 25 µM;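 active = activation at or above a set limit, or at least 3 SD above the negative control mean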;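 also: 0% = 35 nM protein with DMSO and 100% = 750 nM protein high control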
RORg DNA counter = RORgamma DNA-binding activity, dose-response counter-screen; shares compounds with NR1D1 modulator; purified RORgamma protein-FITC-DNA binding, fluorescence polarization; IC50, µM; 910 compounds, 8% hits; AID 1259320;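 active = Compounds whose fitted half-maximal concentration for disrupting protein-DNA binding is below 10 micromolar; the record names Rev-erb in its text, so the target is in doubt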
Numbers without * were called inactive; i = inactive; · = no result given.

SMILES | NR2E3 ag-1 | NR2E3 ag-2 | PG9 Ab binder | NR1D1 modulator | Neddyl block | Rev-erbA confirm | RORg DNA counter
CN1/C(=C\C=C2C(=O)NC(=S)NC2=O)C(C)(C)c2ccccc21 | 3.6 | · | -25.2 | 25.0* | i | 53.2* | >40
COc1ccc(-n2c(/C=C3\C(=O)Nc4ccccc43)nc3ccccc3c2=O)cc1 | -5.0 | 2.1 | -1.0 | 1.2 | i | · | ·
O=C(NC(=O)c1c(F)cccc1F)Nc1cc(Cl)c(OC(F)(F)C(F)C(F)(F)F)cc1Cl (stereo unspecified) | · | · | · | 2.6 | · | · | ·
c1ccc(Cn2nnnc2C2CN=C(c3ccccc3)c3ccccc3N2)cc1 (stereo unspecified) | · | · | · | 12.2 | · | · | ·
CCCCCn1c(=O)c(C(=O)Nc2ccccc2)c(O)c2ccccc21 | 0.5 | 1.2 | -2.6 | 21.2* | i | 4.3 | ·
O=c1c(C=NCCN2CCNCC2)c(O)n(C2CCCCC2)c(=O)n1C1CCCCC1 | 2.0 | 4.9 | · | · | i | · | ·
O=[N+]([O-])c1ccc(N2CCCCCC2)c2nonc12 | -11.6 | -0.8 | -4.2 | 55.8* | i | 48.7* | 4.13*
CCCCCCn1c(=O)c(C(=O)Nc2cnccn2)c(O)c2ccccc21 | -16.4 | 1.1 | -2.2 | 13.6* | i | 17.4 | ·
CC1(C)OC(c2ccccc2)=C/C(=C/C=C2C(=O)NC(=S)NC2=O)O1 | · | -0.1 | -1.2 | 5.2 | · | · | ·
Cc1cc(N2CCNC[C@@H]2C)ccc1N1CCN[C@@H](C)C1 | · | · | -1.0 | -0.5 | · | · | ·
CC1=CC(O)C(O)C2(C)C1CC1OC(=O)C(O)C3C(C)C(O)C4(O)OCC13C42 (stereo unspecified) | -15.9 | · | · | · | i | · | ·
O=C1NC(=O)N(c2ccc3c(c2)OCO3)C(=O)/C1=C\c1ccc(N2CCCCC2)o1 | -2.9 | -0.4 | -7.9 | 26.0* | i | 25.7* | ·
CC(C)(C)c1cc(O)ccc1O | · | · | 2.4 | -2.7 | · | · | ·
CC(C)(C)NC(=O)CN1C(=O)[C@@H](Cc2c[nH]c3ccccc23)N=C(c2ccccc2)c2ccccc21 | · | · | · | 1.8 | · | · | ·
O=C1Nc2ccccc2/C1=C/c1nc2ccccc2c(=O)n1-c1ccc(O)cc1 | -41.5 | 0.6 | -0.5 | -2.2 | i | · | ·
CN1C(=O)C(=Cc2ccc(N3CCCCCC3)o2)C(=O)N(C)C1=S | -25.0 | -0.1 | -2.5 | 38.7* | i | 60.4* | >40
O=c1c(C=NCc2cccs2)c(O)n(C2CCCCC2)c(=O)n1C1CCCCC1 | -5.8 | -0.2 | 0.3 | 63.4* | i | 1.6 | ·
O1[As]2O[As]3O[As]1O[As](O2)O3 | · | · | · | -8.2 | · | · | ·
O=c1cccc2n1C[C@H]1CNC[C@H]2C1 | · | · | · | -2.4 | · | · | ·
CN(c1ccc(O)cc1)c1ccc([N+](=O)[O-])c2nonc12 | -1.4 | · | -6.7 | 25.1* | i | 29.7* | >40
CN1C(=O)C(=Cc2ccc(N3CCOCC3)o2)C(=O)N(C)C1=O | -26.9 | -0.5 | -9.0 | 40.7* | i | 44.1* | >40
Nc1ccc2ccc3cccc[n+]3c2c1 | -54.2 | 7.2 | 2.0 | 127.3* | i | 105.2* | >40
